Data reported in ChEMBL document CHEMBL1153726, “Synthesis and anticancer activity of sclerophytin-inspired hydroisobenzofurans” (Bioorg Med Chem Lett, 2009).

Legend:
Assay type in all cases: functional
PC-3 = assay: Growth inhibition of human PC3 cells at 1 nM after 96 hrs by MTT assay; parameters: scale not given: the % may be the effect or the level left
A498 = assay: Growth inhibition of human A498 cells at 1 nM after 96 hrs by MTT assay; parameters: scale not given: the % may be the effect or the level left
OVCAR-5 [1] = assay: Growth inhibition of human OVCAR5 cells at 1 nM after 96 hrs by MTT assay; parameters: scale not given: the % may be the effect or the level left
MDA-MB-468 [2] = assay: Growth inhibition of human MDA-MB-468 cells at 10 uM after 96 hrs by MTT assay; parameters: scale not given: the % may be the effect or the level left
SR = assay: Growth inhibition of human SR cells at 10 uM after 96 hrs by MTT assay; parameters: scale not given: the % may be the effect or the level left
K562 = assay: Growth inhibition of human K562 cells at 10 uM after 96 hrs by MTT assay; parameters: scale not given: the % may be the effect or the level left
HCT-116 [3] = assay: Growth inhibition of human HCT116 cells at 10 nM after 96 hrs by MTT assay; parameters: scale not given: the % may be the effect or the level left
SNB-75 = assay: Growth inhibition of human SNB75 cells after 96 hrs by MTT assay; details: SNB-75, 96 h
Procedure, shortened: (§1)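 Tested in the NCI 60-cell-line panel in five-dose format; GI50 and LC50 values reported for each cell line.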

UO-31 [4] = assay: Growth inhibition of human UO31 cells after 96 hrs by MTT assay; details: UO-31, 96 h; procedure, shortened: as §1
MCF7 [5] = assay: Growth inhibition of human MCF7 cells after 96 hrs by MTT assay; details: MCF7, 96 h
Procedure, shortened: (§2)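 Run in the NCI 60 human tumour cell line panel as a five-dose assay. GI50 and LC50 were reported for each cell line.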

A549 [6] = assay: Growth inhibition of human A549 cells at 10 nM after 96 hrs by MTT assay; parameters: scale not given: the % may be the effect or the level left
NCI-H322M = assay: Growth inhibition of human NCI-H322M cells after 96 hrs by MTT assay; procedure, shortened: as §2
HOP-92 [7] = assay: Growth inhibition of human HOP92 cells after 96 hrs by MTT assay; details: HOP-92, 96 h; procedure, shortened: as §2
A549 [8] = assay: Growth inhibition of human A549 cells after 96 hrs by MTT assay; details: A549, 96 h
UO-31 [9] = assay: Growth inhibition of human UO31 cells at 1 uM after 96 hrs by MTT assay; parameters: scale not given: the % may be the effect or the level left
CAKI-1 = assay: Growth inhibition of human Caki1 cells at 1 uM after 96 hrs by MTT assay; parameters: scale not given: the % may be the effect or the level left
NCI/ADR-RES = assay: Growth inhibition of human NCI/ADR-RES cells at 1 uM after 96 hrs by MTT assay; parameters: scale not given: the % may be the effect or the level left
OVCAR-5 [10] = assay: Growth inhibition of human OVCAR5 cells at 1 uM after 96 hrs by MTT assay; parameters: scale not given: the % may be the effect or the level left
MDA-MB-468 [11] = assay: Growth inhibition of human MDA-MB-468 cells at 100 nM after 96 hrs by MTT assay; parameters: scale not given: the % may be the effect or the level left
[12] = Growth inhibition of human Hs 578T cells at 100 nM after 96 hrs by MTT assay; parameters: scale not given: the % may be the effect or the level left
SN12C = assay: Growth inhibition of human SN12C cells at 100 nM after 96 hrs by MTT assay; parameters: scale not given: the % may be the effect or the level left
RXF 393 = assay: Growth inhibition of human RXF393 cells at 100 nM after 96 hrs by MTT assay; parameters: scale not given: the % may be the effect or the level left
OVCAR-8 = assay: Growth inhibition of human OVCAR8 cells at 100 nM after 96 hrs by MTT assay; parameters: scale not given: the % may be the effect or the level left
OVCAR-4 = assay: Growth inhibition of human OVCAR4 cells at 100 nM after 96 hrs by MTT assay; parameters: scale not given: the % may be the effect or the level left
OVCAR-3 = assay: Growth inhibition of human OVCAR-3 cells at 100 nM after 96 hrs by MTT assay; parameters: scale not given: the % may be the effect or the level left
UACC-62 = assay: Growth inhibition of human UACC62 cells at 100 nM after 96 hrs by MTT assay; parameters: scale not given: the % may be the effect or the level left
SK-MEL-5 = assay: Growth inhibition of human SK-MEL-5 cells at 100 nM after 96 hrs by MTT assay; parameters: scale not given: the % may be the effect or the level left
SK-MEL-2 = assay: Growth inhibition of human SK-MEL-2 cells at 100 nM after 96 hrs by MTT assay; parameters: scale not given: the % may be the effect or the level left
NCI-H460 = assay: Growth inhibition of human NCI-H460 cells at 100 nM after 96 hrs by MTT assay; parameters: scale not given: the % may be the effect or the level left
EKVX [13] = assay: Growth inhibition of human EKVX cells at 100 nM after 96 hrs by MTT assay; parameters: scale not given: the % may be the effect or the level left
[14] = Growth inhibition of human RPMI8266 cells at 100 nM after 96 hrs by MTT assay; parameters: scale not given: the % may be the effect or the level left
MCF7 [15] = assay: Growth inhibition of human MCF7 cells at 10 nM after 96 hrs by MTT assay; parameters: scale not given: the % may be the effect or the level left
DU-145 = assay: Growth inhibition of human DU145 cells at 10 nM after 96 hrs by MTT assay; parameters: scale not given: the % may be the effect or the level left
SK-OV-3 = assay: Growth inhibition of human SKOV3 cells at 10 nM after 96 hrs by MTT assay; parameters: scale not given: the % may be the effect or the level left
SNB-19 = assay: Growth inhibition of human SNB19 cells at 10 nM after 96 hrs by MTT assay; parameters: scale not given: the % may be the effect or the level left
NCI-H23 = assay: Growth inhibition of human NCI-H23 cells at 10 nM after 96 hrs by MTT assay; parameters: scale not given: the % may be the effect or the level left
HOP-92 [16] = assay: Growth inhibition of human HOP92 cells at 10 nM after 96 hrs by MTT assay; parameters: scale not given: the % may be the effect or the level left
MDA-MB-435 = assay: Growth inhibition of human MDA-MB-435 cells at 1 uM after 96 hrs by MTT assay; parameters: scale not given: the % may be the effect or the level left
HCT-116 [17] = assay: Growth inhibition of human HCT116 cells at 1 uM after 96 hrs by MTT assay; parameters: scale not given: the % may be the effect or the level left
EKVX [18] = assay: Growth inhibition of human EKVX cells at 1 uM after 96 hrs by MTT assay; parameters: scale not given: the % may be the effect or the level left
A549 [19] = assay: Growth inhibition of human A549 cells at 1 uM after 96 hrs by MTT assay; parameters: scale not given: the % may be the effect or the level left
MOLT-4 = assay: Growth inhibition of human MOLT4 cells at 1 uM after 96 hrs by MTT assay; parameters: scale not given: the % may be the effect or the level left
[20] = read-out: Log10GI50 (converted)
[21] = read-out: Log10LC50 (converted)
[22] = read-out: LC50 (the source's name)

C=C(C)[C@H]1CC=C(C)C2=CO[C@@H](c3ccccc3F)[C@@H]21
Activity (PC-3): 95% | Activity (A498): 82% | Activity (OVCAR-5 [1]): 97% | Activity (MDA-MB-468 [2]): 102.71% | Activity (SR): 62.58% | Activity (K562): 67.84% | Activity (HCT-116 [3]): 88% | GI50 (SNB-75; read-out: GI50): 4.94 µM | LC50 (SNB-75; read-out: LC50): 56.9 µM | GI50 (SNB-75; [20]): 4.9 µM | LC50 (SNB-75; [21]): 57.5 µM | TGI (SNB-75; read-out: Log10TGI (converted)): 20.4 µM | TGI (SNB-75; read-out: TGI): 20.5 µM | GI50 (UO-31 [4]; read-out: GI50): 6.32 µM | CC50 (UO-31 [4]; [22]): 49.2 µM | GI50 (UO-31 [4]; [20]): 6.31 µM | CC50 (UO-31 [4]; [21]): 49 µM | TGI (UO-31 [4]; read-out: Log10TGI (converted)): 20.9 µM | TGI (UO-31 [4]; read-out: TGI): 20.8 µM | GI50 (MCF7 [5]; read-out: GI50): 3.77 µM | CC50 (MCF7 [5]; [22]): 63.9 µM | GI50 (MCF7 [5]; [20]): 3.8 µM | CC50 (MCF7 [5]; [21]): 64.6 µM | TGI (MCF7 [5]; read-out: Log10TGI (converted)): 18.6 µM | TGI (MCF7 [5]; read-out: TGI): 18.8 µM | Activity (A549 [6]): 89% | GI50 (NCI-H322M; read-out: GI50): 9.5 µM | CC50 (NCI-H322M; [22]): 54.6 µM | GI50 (NCI-H322M; [20]): 9.55 µM | CC50 (NCI-H322M; [21]): 55 µM | TGI (NCI-H322M; read-out: Log10TGI (converted)): 23.4 µM | TGI (NCI-H322M; read-out: TGI): 23.2 µM | GI50 (HOP-92 [7]; read-out: GI50): 0.552 µM | CC50 (HOP-92 [7]; [22]): 26.8 µM | GI50 (HOP-92 [7]; [20]): 0.55 µM | CC50 (HOP-92 [7]; [21]): 26.9 µM | TGI (HOP-92 [7]; read-out: Log10TGI (converted)): 5.75 µM | TGI (HOP-92 [7]; read-out: TGI): 5.76 µM | GI50 (A549 [8]; read-out: GI50): 6.17 µM | CC50 (A549 [8]; [22]): > 100 µM | GI50 (A549 [8]; [20]): 6.17 µM | CC50 (A549 [8]; [21]): > 100 µM | TGI (A549 [8]; read-out: Log10TGI (converted)): 30.2 µM | TGI (A549 [8]; read-out: TGI): 30.1 µM | Activity (UO-31 [9]): 42% | Activity (CAKI-1): 37% | Activity (NCI/ADR-RES): 26% | Activity (OVCAR-5 [10]): 126% | Activity (MDA-MB-468 [11]): 57% | Activity [12]: 67% | Activity (SN12C): 79% | Activity (RXF 393): 84% | Activity (OVCAR-8): 93% | Activity (OVCAR-4): 76% | Activity (OVCAR-3): 90% | Activity (UACC-62): 73% | Activity (SK-MEL-5): 69% | Activity (SK-MEL-2): 76% | Activity (NCI-H460): 82% | Activity (EKVX [13]): 80% | Activity [14]: 23% | Activity (MCF7 [15]): 103% | Activity (DU-145): 84% | Activity (SK-OV-3): 100% | Activity (SNB-19): 89% | Activity (NCI-H23): 92% | Activity (HOP-92 [16]): 69% | Activity (MDA-MB-435): 4% | Activity (HCT-116 [17]): 15% | Activity (EKVX [18]): 23% | Activity (A549 [19]): 38% | Activity (MOLT-4): -15%
